# Screening results from PubChem.
# CXCR6 inh = CXCR6 receptor inhibitors, primary screen, cell-based, beta-arrestin, luminescence, CHO-K1 PathHunter, 1536-well. inhibition, % at 20 µM. C-X-C chemokine receptor type 6 (Homo sapiens), O00574. 360,000 compounds, 0.36% hits; in the data active = inhibition above about 34%, passing the limit was not always enough;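 also: antagonist mode with CXCL16 agonist at 10 nM final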
# CCR6 antag = CCR6 receptor antagonists, primary screen, cell-based, CHO-K1, luminescence, beta-arrestin, uHTS | CHO-K1 CCR6 PathHunter beta-arrestin, CCL20-stimulated | inhibition, % at 20 µM | 340,000 compounds, 0.49% hits | AID 493098, 2011;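 active = compounds whose inhibition of the agonist-driven luminescence signal at 20 µM reaches about 50%, limit read from the data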;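 also: cells stimulated with CCL20 at 14 nM final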
# Target sequence (P51684 whole entry, looked up): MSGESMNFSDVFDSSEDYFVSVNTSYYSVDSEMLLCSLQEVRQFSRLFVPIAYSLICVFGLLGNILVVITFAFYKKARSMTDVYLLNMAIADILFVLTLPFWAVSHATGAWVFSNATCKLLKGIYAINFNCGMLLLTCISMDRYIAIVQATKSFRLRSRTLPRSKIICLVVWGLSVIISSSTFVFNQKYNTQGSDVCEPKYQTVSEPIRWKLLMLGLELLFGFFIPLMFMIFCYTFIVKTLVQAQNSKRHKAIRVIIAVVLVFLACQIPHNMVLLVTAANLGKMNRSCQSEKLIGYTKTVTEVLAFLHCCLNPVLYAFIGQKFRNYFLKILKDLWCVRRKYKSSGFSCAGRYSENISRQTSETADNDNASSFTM
# APJ antagonist = antagonists of human apelin receptor APJ, primary screen, CHO-K1 cells, beta-arrestin complementation, luminescence; inhibition, % at 20 µM; 330,000 compounds, 0.32% hits; P35414;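 active = inhibition above about 40% at 20 µM, limit read from the data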;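 also: cells challenged with 10 nM apelin-13 agonist together with compound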
# APJ ag = agonists of human apelin receptor APJ, primary screen, CHO-K1 cells, PathHunter beta-arrestin, luminescence; 0% DMSO wells, 100% apelin; activation, % at 20 µM; 330,000 compounds, 0.11% hits; P35414;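 active = activation more than six SD over the plate average, tested at 20 µM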
#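 Assay system: CHO-K1 cells stably expressing ProLink-tagged human APJ and arrestin–beta-gal acceptor. Compound dosing: 20 µM single point, 1% DMSO. Times: 16-18 h seeding, 90 min dark compound exposure, 60 min detection. Detection: beta-gal luminescence. Evaluation: APJ–arrestin association signal. Controls: negative DMSO alone, positive Apelin-13 at 10 nM.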
# EBI2 block = EBI2 receptor antagonists, beta-arrestin recruitment, primary screen, cell-based, luminescence, 7a,25-OHC stimulation, uHTS; 7a,25-OHC stimulated; inhibition, % at 5 µM; 360,000 compounds, 0.81% hits; AID 651636, 2012; in the data active = inhibition above about 38%;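 also: enzyme fragment complementation signal reports receptor beta-arrestin coupling in cells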
# Hits are given with their value; . = inactive; / = no result given. In the library only some 1.5% were active in any assay of this set; here they are far more common.
SMILES,CXCR6 inh,CCR6 antag,APJ antagonist,APJ ag,EBI2 block
O=C(NC(c1ccc(Cl)cc1)c1cc(Cl)c2cccnc2c1O)c1cccnc1 (configuration not stated),.,.,/,/,64.5
Cc1cc(C(=O)N/N=C/c2cc([N+](=O)[O-])ccc2O)c2ccccc2n1,.,.,.,.,49.3
CNC(=O)c1ccc(S(=O)(=O)c2ccc(Cl)cc2)c(NC(C)=O)c1,.,.,.,.,.
CCN1CCN(c2ccc(S(=O)(=O)N3CCOCC3)cc2NC(=O)C(C)Oc2ccc(Cl)cc2)CC1 (configuration not stated),.,.,.,.,.
CC(=O)Nc1ccc(S(=O)(=O)Nc2cccc3cccnc23)cc1,.,.,.,.,.
O=C(O)Cn1nnc(-c2ccc(OCc3ccccc3)cc2)n1,.,.,/,/,.
Cc1ccc2nc(C)c(CN3CCN(c4ccc([N+](=O)[O-])cc4Cl)CC3)n2c1,.,/,.,.,47
COc1cc(/C=C2\COC/C(=C\c3cc(OC)c(OC)c(OC)c3)C2=O)cc(OC)c1OC,39,55,/,/,45
CCSC1=NC(C)(C)C=C(/C=C/c2ccc(Cl)cc2Cl)N1,.,66,.,.,.
CC(C)N=c1cc2n(-c3ccc(Cl)cc3)c3ccccc3nc-2cc1Nc1ccc(Cl)cc1,46,.,67,.,.
Cc1ccc(-c2nc3cnccn3c2Nc2c(C)cccc2C)o1,.,67,.,.,.
CN(c1ccccc1)S(=O)(=O)c1cc(C(=O)NCc2ccco2)ccc1Cl,.,/,/,/,.
CC(C)(C)C1CC=C2C(C#N)=C(N)C(C#N)(C#N)C(c3cccs3)C2C1 (configuration not stated),/,/,.,.,/
CCc1c(C(=O)N/N=C/c2ccc(OCc3ccc(F)cc3)c(OC)c2)nnn1-c1nonc1N,.,.,.,.,.
O=C(NC(=S)N1CCN(c2nc(-c3ccccc3)cs2)CC1)c1cncc(Br)c1,.,57,.,.,.
COc1cc([N+](=O)[O-])c2ncsc2c1,.,.,.,.,.
COc1ccc(NC(=O)CSc2nc(C(C)C)nc3c2c(=O)n(C)c(=O)n3C)c(OC)c1,.,.,.,.,.
CCc1nnc(NS(=O)(=O)c2ccc(NC(=O)c3ccc(C#N)cc3)cc2)s1,.,.,.,.,.
CC(C)c1c(O)ccc2c1CC[C@H]1C(C)(C)CCC[C@]21C,.,.,/,/,53
NNC(=O)c1ccc(N2CCc3ccccc32)c([N+](=O)[O-])c1,.,.,.,.,.
COc1ccc(C(=O)/C=C/c2cc(OC)c(O)c(OC)c2)c(F)c1,.,51,.,.,.
O=C(/C=C/c1ccc(NC(=O)c2ccccc2-c2ccccc2C(=O)O)cc1)c1ccccc1,.,.,.,.,.
O=C(N=C1SC2CS(=O)(=O)CC2N1c1ccc(Cl)cc1Cl)C1CC1 (configuration not stated),.,.,.,.,.
CC(=O)c1ccc([N+](=O)[O-])c(CS(=O)(=O)c2ccccc2)c1,.,.,.,.,.
Cc1nn(CC(=O)c2ccc3c(c2)OCCO3)c(=O)c(C#N)c1C,.,.,.,.,.
SMILES,CXCR6 inh,CCR6 antag,APJ antagonist,APJ ag,EBI2 block
CCN(CC)CCC=C(c1cccs1)c1cccs1,.,.,/,/,.
CN1CCN(c2ccc([N+](=O)[O-])c(-n3nc(-c4ccccc4)c4ccccc4c3=O)c2)CC1,.,52,.,.,.
O=[N+]([O-])c1cc(Cl)cc(/C=N/NC(=S)Nc2ccc(S(=O)(=O)N3CCOCC3)cc2)c1O,.,60,.,.,.
CCOC(=O)c1ccc(Nc2nc(C)cc(C)n2)cc1,.,.,/,/,.
CC(=O)NC(c1ccc(C)cc1)c1cc([N+](=O)[O-])c2cccnc2c1O (configuration not stated),48,/,.,.,.
COc1ccc(N2CC(C(=O)N/N=C/c3cc([N+](=O)[O-])ccc3O)CC2=O)cc1 (configuration not stated),.,55.8,.,.,.
O=C(Oc1cccc([N+](=O)[O-])c1)C1CCN(C(=O)c2ccc(F)cc2)CC1,.,.,.,.,.
COc1ccc(N2C(=O)CC(Cc3ccc(Br)cc3)C2=O)cc1 (configuration not stated),.,.,.,.,.
CCOC(CN=c1nc(N(C)C)ss1)OCC,60.2,91.7,/,/,.
O=S(=O)(c1ccc2nc(N3CCN(c4ccc(F)cc4)CC3)ccc2c1)N1CCCCC1,.,.,.,.,.
Cc1ccc(C(=O)NNC(=O)CCCN2C(=O)/C(=C/c3ccccc3Cl)SC2=S)cc1,.,.,.,.,65.5
Oc1c(I)cc(Cl)c2cccnc12,35.7,55.0,.,.,.
COc1ccc(CC(=O)Nc2ccc(S(=O)(=O)N3CCC(C)CC3)cc2)c(OC)c1,.,.,.,.,.
Cc1cc(C)c(S(=O)(=O)Nc2ccc3c4c(cccc24)CC3)c(C)c1,.,.,.,.,45.7
COc1ccccc1N=Nc1nc(-c2ccccc2)c(-c2ccccc2)[nH]1,.,67,/,/,.
O=C(N/N=C/c1cc([N+](=O)[O-])ccc1O)C1CC1,.,.,.,.,61.5
COc1ccc(CCNC(=O)C2CC(=O)N(C3CCCCC3)C2)cc1OC (configuration not stated),.,.,.,.,.
O=[N+]([O-])c1ccc(N=Nc2ccc(O)c3ccccc23)cc1,.,.,/,/,.
CCOC(=O)COc1ccc2ccccc2c1/C=C/[N+](=O)[O-],.,75,/,/,.
O=C1Nc2ccc(Br)cc2/C1=C/C(=O)c1ccc2c(c1)OCO2,.,.,.,.,85
COC(=O)c1ccccc1NC(=O)C/C(C)=N/NC(=O)Cc1ccc(Cl)cc1,.,/,.,.,.
Cc1ccc(CNc2oc(COc3ccccc3Cl)nc2C#N)cc1,.,.,.,.,47
COc1cccc(N(CC(=O)NCCSc2ccccc2)S(C)(=O)=O)c1,.,.,.,.,.
CCOC(=O)c1sc2nc(C)nc(NCc3ccc(Cl)cc3)c2c1C,.,.,.,.,.
O=C(C=Cc1ccccc1)N1CCCCC1,.,.,/,/,.
CCN(CC)S(=O)(=O)c1ccc2c(c1)C(=NO)c1cc(S(=O)(=O)N(CC)CC)ccc1-2,.,.,.,.,50
c1ccc2c(C(c3nnnn3-c3ccc4c(c3)OCCO4)N3CCCC3)ccnc2c1 (configuration not stated),.,/,/,/,.
O=C(C1CN(C(=O)c2cc3ccccc3o2)c2ccccc2O1)N1CCCCC1 (configuration not stated),.,/,/,/,.
